High-throughput results: PubChem BioAssay, Sanford-Burnham Center for Chemical Genomics
hIAP inh = blocks human intestinal alkaline phosphatase | inhibition, % at 10 µM | purified IAP, CDP-Star luminescence, 30 min | AID 2544 | 330,000 tested, 0.12% active;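 active = inhibition reaching a set limit with compound at 10 µM in the primary screen, cut at about 35% in these data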
Target sequence (P09923 whole entry, looked up): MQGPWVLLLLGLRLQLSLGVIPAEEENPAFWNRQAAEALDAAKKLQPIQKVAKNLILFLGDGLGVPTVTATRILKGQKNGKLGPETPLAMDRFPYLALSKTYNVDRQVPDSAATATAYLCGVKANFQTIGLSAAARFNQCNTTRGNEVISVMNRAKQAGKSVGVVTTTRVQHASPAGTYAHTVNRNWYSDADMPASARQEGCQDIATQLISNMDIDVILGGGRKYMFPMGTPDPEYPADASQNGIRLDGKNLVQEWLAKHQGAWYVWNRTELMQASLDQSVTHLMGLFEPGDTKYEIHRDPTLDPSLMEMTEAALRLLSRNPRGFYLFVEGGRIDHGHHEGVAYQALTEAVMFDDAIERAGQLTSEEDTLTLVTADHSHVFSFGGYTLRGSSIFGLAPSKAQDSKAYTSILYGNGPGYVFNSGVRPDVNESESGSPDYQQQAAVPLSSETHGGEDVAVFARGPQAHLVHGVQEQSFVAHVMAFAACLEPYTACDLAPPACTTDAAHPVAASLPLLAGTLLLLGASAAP
bIAP activator = increases bovine intestinal alkaline phosphatase activity. purified bovine IAP, CDP-star luminescence, 30 min; stronger effect = higher value; fold of DMSO-control signal, blank-subtracted. activation factor at 20 µM. 200,000 tested, 0.17% active. AID 1016;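 active = activation factor of 2 or more at 20 µM, a signal rise over negative controls twice the positive control's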
bIAP inhibitor = intestinal alkaline phosphatase (bovine) inhibition; purified bovine IAP, CDP-star luminescence, 30 min; 190,000 tested, under 10 active; AID 1019; inhibition, % at 20 µM;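 active = over 50% inhibition of intestinal alkaline phosphatase at 20 µM in the single-dose screen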
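Assay system – bovine IAP enzyme · Quantity – bovine IAP at 1/65,000,000 final dilution · Detection – CDP-star luminescence signal · Times – 30 min reaction at room temperature · Also added – CDP-star substrate at 30 µM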
mIAP act = increases mouse intestinal alkaline phosphatase activity; activation factor at 10 µM; 330,000 tested, 0.24% active; AID 2805; muIAP, CDP-Star luminescence, 30 min; stronger effect = higher value; 1 = vehicle-only enzyme signal, 0 = enzyme-free wells;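 active = activation factor of at least 2 at 20 µM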
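System: Mouse IAP enzyme | Also added: CDP-Star substrate | Dosing: Compounds dispensed in DMSO | Schedule: 30 min enzyme-substrate-compound incubation at room temperature | Technique: Chemiluminescence readout | Control set: DMSO-only wells and no-enzyme negative control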
hIAP act = human IAP activation; purified human IAP, CDP-Star luminescence, 30 min; stronger effect = higher value; 1 = vehicle-only enzyme, 0 = enzyme-free background; P09923; AID 2524; activation factor at 10 µM; 330,000 tested, 0.16% active;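 active = activation factor of the enzyme at least 2-fold when tested at 20 µM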
mIAP inh = mouse IAP inhibition | purified mouse IAP, CDP-Star luminescence, 30 min | inhibition, % at 10 µM | 330,000 tested, 0.2% active | AID 2806;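 active = inhibition of at least 40% at 10 µM in the primary screen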
Hits are given with their value; . = inactive; / = no result given. An excerpt weighted towards active compounds, which were near 0.79% of everything screened.

SMILES	hIAP inh	bIAP activator	bIAP inhibitor	mIAP act	hIAP act	mIAP inh
CC(C)(C)OC(=O)N1CCN(C(=O)c2[nH]cnc2C(=O)Nc2cccc(Cl)c2)CC1	.	/	/	.	.	.
O=C(/C=C/c1ccccc1)OCN1C(=O)c2ccccc2C1=O	.	/	/	.	.	.
C[C@@H]1CN([C@H](C)CO)C(=O)Cc2cc(NS(=O)(=O)c3ccc(Cl)cc3)ccc2O[C@H]1CN(C)Cc1ccc(C(F)(F)F)cc1	.	/	/	.	.	.
COCCCNC(=S)Nc1ccccc1C	.	.	.	.	.	.
C#CCOCCOCCOCCNc1nc(N2CCN(C(=O)[C@H](Cc3cc4ccccc4[nH]3)n3cc([C@@H](N)C(C)CC)nn3)CC2)nc(N2CCN(C(=O)[C@H](Cc3cc4ccccc4[nH]3)n3cc([C@@H](N)Cc4ccc(O)cc4)nn3)CC2)n1 (some centres not stated)	.	2.2	.	2.1	.	.
Fc1ccc(-c2n[nH]c(=S)n2/N=C/c2c[nH]c3ccccc23)cc1	.	2.1	.	.	.	.
CCCc1c(NC(=O)Nc2ccc(F)cc2)cnn1-c1ccccc1	.	/	/	2.3	.	.
CC(C(=O)Nc1ncn[nH]1)N1C(=O)c2ccccc2C1=O (configuration not stated)	.	.	.	.	.	.
c1ccc2c(c1)CCN(c1ncnc3c1[nH]c1ccccc13)C2	.	2.1	.	.	.	.
O=C(NCc1ccco1)c1sc(=S)n2c1[nH]c(=O)c1ccccc12	.	.	.	.	.	40
Cc1ccc(C(C)NC(=S)NCc2ccc(F)cc2)c(C)c1 (configuration not stated)	.	/	/	2.1	.	.
CN(C)c1ccc(/C=C(/C(=O)c2ccc(Cl)cc2Cl)n2cncn2)cc1	.	.	.	.	.	42
CC(C)n1cc(CN2CCC(n3nccc3NC(=O)C3CCCC3)CC2)cn1	.	/	/	.	.	.
FC(F)(F)c1cc(-c2ccco2)nc2ncnn12	.	.	/	.	.	.
S=C(NCCCc1ccccc1)Nc1ccc(Cl)cc1	.	.	.	2.7	.	.
CSCC[C@H](NC(=O)c1cccc(S(=O)(=O)N2CCCCCC2)c1)c1nc2ccccc2[nH]1	.	/	/	.	.	.
CCOC(=O)c1c(S(=O)(=O)NC2CCN(C(=O)OCC)CC2)c(C)n(C)c1C	.	/	/	.	.	.
NC1=NC2(CCCCC2)n2c(nc3ccccc32)N1	.	2.2	.	.	.	.
Cc1cc(SCC(=O)N/N=C/c2ccc(O)c(O)c2)c(C)cc1Br	.	.	.	.	.	.
CC(=O)OCC(=O)[C@@]1(O)CC[C@H]2[C@@H]3CCC4=CC(=O)C=C[C@]4(C)[C@H]3[C@@H](O)C[C@@]21C	.	380	/	.	.	.
Cc1cccc2sc(NNC(=O)c3cc(=O)c4ccccc4o3)nc12	.	.	.	.	.	.
Cc1ccc(NC(=O)CSc2ccc3c(c2)OCCO3)nc1	.	/	/	.	.	.
C[C@@H]1CN([C@H](C)CO)C(=O)c2cc(NC(=O)Nc3ccc(C(F)(F)F)cc3)ccc2O[C@H]1CN(C)S(=O)(=O)c1cccs1	.	/	/	.	.	.
COc1ccc(/C=N/NC(=O)C(=O)Nc2ccccn2)cc1OC	.	.	.	.	.	.
Cn1c(=O)[nH]c(=O)c2c1nc(NCCCn1ccnc1)n2CCOc1ccccc1	.	3.9	.	.	.	.
SMILES	hIAP inh	bIAP activator	bIAP inhibitor	mIAP act	hIAP act	mIAP inh
Cn1cccc1CC(=O)NNC(=S)Nc1ccc(Cl)cc1	.	.	.	.	2.1	.
O=C(Cn1cc(C(F)(F)F)ccc1=O)OCC(=O)c1ccc[nH]1	.	/	/	.	.	.
CCn1c(C)cc(/C=C2/SC(=S)NC2=O)c1C	.	.	.	.	.	51.6
O=C(COc1ccc(Cl)cc1Br)NC(=O)NCc1ccccc1	.	6.5	.	.	.	.
Cn1c(-c2ccccc2)c(C#Cc2ccc(N)cc2)c2ccccc21	.	/	/	.	.	.
CCc1ccc(-c2nc(CN3CCC(C(=O)NCc4ccccc4OC)CC3)c(C)o2)cc1	.	2.6	.	.	.	.
COc1ccc(-n2c(C)cc(/C=C3\SC(=S)NC3=O)c2C)cc1	.	.	.	.	.	.
O=C(Nc1ccccc1)Nc1nc(-c2ccc(F)cc2)cs1	.	.	.	2.53	.	.
Cc1ccc(Nc2nc(/N=C/NO)n[nH]2)cc1C	.	.	.	.	2.5	.
COc1ccc(N2CCN(C(=O)COc3ccc(S(=O)(=O)N4CCOCC4)cc3C)CC2)cc1	.	/	/	.	.	.
COc1cccc(/C=N\NC(=O)Cn2nnc3ccccc32)c1O	.	.	.	.	.	.
CC1=C(C(=O)OCc2ccccc2)C(c2ccc(N(C)C)cc2)NC(=O)N1 (configuration not stated)	.	2.8	.	.	.	.
S=C(NCCCc1ccccc1)Nc1ccccc1	.	/	/	.	.	.
C[C@@H]1CN([C@H](C)CO)C(=O)Cc2cc(NC(=O)Nc3ccccc3)ccc2O[C@@H]1CN(C)Cc1ccc2c(c1)OCO2	.	/	/	2.1	.	.
COc1ccc(C(=O)Nc2cccc(C)c2)cc1S(=O)(=O)N1CCOCC1	.	.	.	.	.	.
Cc1ccc(-n2cnc3cc(NCc4cccs4)ccc32)cc1	.	21.8	.	.	.	.
O=C1/C(=C\c2ccco2)SC(=S)N1Cc1ccccc1	.	.	.	.	.	57
CN(C)CCCNC(=O)C[C@H]1C[C@H](C(=O)N2CCCCC2)[C@@]2(C)c3[nH]c4cc(CCC(=O)N(C)C)ccc4c3CCN2C1=O	/	/	/	.	/	.
CCc1ccnc(NS(=O)(=O)c2ccc3c(c2)CCO3)c1	.	/	/	.	.	.
O=C(c1cnn2c(C(F)(F)F)cc(-c3ccc(Br)cc3)nc12)N1CCOCC1	/	.	.	/	/	/
NC1=NC2(CCCCC2)N=C(Nc2ccc(Br)cc2)N1	.	.	.	4.3	.	.
C=C(C)c1cccc(C(C)(C)NC(=O)NCCCN2CCCC2=O)c1	.	.	.	.	.	.
CC(C)COC(=O)COc1cc(Cl)c(Cl)cc1Cl	.	/	/	.	.	.
CC(C)(C)c1ccc(C(=O)N2CCC(C(=O)NC3CCCCCC3)CC2)cc1	.	/	/	.	.	.
O=C(O)c1ccc(N2C(=O)/C(=C/C=C/c3ccccc3)SC2=S)cc1	.	.	.	.	.	.
O=C(COc1ccc(F)cc1Cl)N(Cc1nnc(-c2ccccc2Cl)o1)C1CC1	.	/	/	.	.	.
COc1ccc(NC(=S)NC(=O)/C=C/c2ccco2)c(OC)c1	.	/	/	.	.	.
